According to the array DNA melting data of Ke et al. (doi:10.1101/2024.01.08.574731):

Key:
[1] = melting temperature; fluorescence melt of hairpins on a sequencing array, two-state fit, raised by 9.35 °C to match UV melts; conditions: sodium 0.088 M
Method in brief: (§1)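 With Cy3 and quencher oligos annealed, library hairpins on a sequenced MiSeq flow cell were imaged for Cy3 fluorescence in 50 mM Na-HEPES pH 8.0, 25 mM NaCl, in 2.5 °C steps up to 60 °C. Melting temperature and folding enthalpy were derived from bootstrapped two-state fits of signals normalised to pre-quench Cy3 and to control constructs. Four replicates were combined by inverse variance, with fitted temperatures raised by 9.35 °C to match UV melts.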

[2] = folding enthalpy; higher = less favourable; fluorescence melt of hairpins on a sequencing array, two-state fit; conditions: sodium 0.088 M
Method in brief: as §1

GCGAAACGAAAGTTCCGC (((.(((....))).)))
Tm [1]: 52.5 °C | folding enthalpy [2]: -38.2 kcal/mol

GCGAAAGTCGC ((((...))))
Tm [1]: 43.8 °C | folding enthalpy [2]: -16.6 kcal/mol

GCGAACCCGAAAGGGCGC (((..(((....))))))
Tm [1]: 55.5 °C | folding enthalpy [2]: -21.4 kcal/mol

GCGAACCGTCGC ((((....))))
Tm [1]: 47.7 °C | folding enthalpy [2]: -18.7 kcal/mol

GCGAACGAAAGTTAACGC ((((((....)))..)))
Tm [1]: 44.6 °C | folding enthalpy [2]: -20.6 kcal/mol

GCGAACGAAAGTTACGC ((((((....))).)))
Tm [1]: 51.5 °C | folding enthalpy [2]: -22.7 kcal/mol

GCGAACGAAAGTTGGCGC ((((((....)))..)))
Tm [1]: 53.9 °C | folding enthalpy [2]: -32.8 kcal/mol

GCGAACGAAAGTTGTCGC ((((((....)))..)))
Tm [1]: 44.1 °C | folding enthalpy [2]: -26.2 kcal/mol

GCGAACGAAAGTTTCGC ((((((....))).)))
Tm [1]: 60 °C | folding enthalpy [2]: -36.7 kcal/mol

GCGAACGAAAGTTTGCGC ((((((....)))..)))
Tm [1]: 61.8 °C | folding enthalpy [2]: -41.9 kcal/mol

GCGAACGGAAACGCTCAC (.((.((....)).)).)
Tm [1]: 34 °C | folding enthalpy [2]: -14.3 kcal/mol

GCGAACTCGAAAGAGCGC (((..(((....))))))
Tm [1]: 49.3 °C | folding enthalpy [2]: -27.6 kcal/mol

GCGAAGAATCGC ((((....))))
Tm [1]: 50.2 °C | folding enthalpy [2]: -11.4 kcal/mol

GCGAAGCGAAAGCCGCGC (((..((....))..)))
Tm [1]: 61.6 °C | folding enthalpy [2]: -16.8 kcal/mol

GCGAAGCGAAAGCGCCGC (((..((....))..)))
Tm [1]: 65.4 °C | folding enthalpy [2]: -17.9 kcal/mol

GCGAAGCGAAAGCTGGGC ((..(((....)))..))
Tm [1]: 43.7 °C | folding enthalpy [2]: -9.44 kcal/mol

GCGAAGCGAAAGCTTGGC ((.((((....)))).))
Tm [1]: 52 °C | folding enthalpy [2]: -18.1 kcal/mol

GCGAAGGGAAACCTCCGC (((.(((....))).)))
Tm [1]: 46.6 °C | folding enthalpy [2]: -26.1 kcal/mol

GCGAAGGGAAACCTTCAC (.(((((....))))).)
Tm [1]: 38.6 °C | folding enthalpy [2]: -18.1 kcal/mol

GCGAAGTCTCGC ((((....))))
Tm [1]: 47.7 °C | folding enthalpy [2]: -14.2 kcal/mol

GCGAAGTTTCGC ((((....))))
Tm [1]: 50.7 °C | folding enthalpy [2]: -18.2 kcal/mol

GCGAATACGAAAGTACGC (((..(((....))))))
Tm [1]: 44.9 °C | folding enthalpy [2]: -25 kcal/mol

GCGAATCGTCGC ((((....))))
Tm [1]: 47.7 °C | folding enthalpy [2]: -18 kcal/mol

GCGAATGATCGC ((((....))))
Tm [1]: 42.3 °C | folding enthalpy [2]: -17.7 kcal/mol

GCGAATGGAAACGTTCGC (((((.(....).)))))
Tm [1]: 56.7 °C | folding enthalpy [2]: -38.4 kcal/mol

GCGAATGGTCGC ((((....))))
Tm [1]: 47.8 °C | folding enthalpy [2]: -10.4 kcal/mol

GCGAATGTTCGC ((((....))))
Tm [1]: 50.3 °C | folding enthalpy [2]: -25.7 kcal/mol

GCGACAATCGC ((((...))))
Tm [1]: 41.3 °C | folding enthalpy [2]: -13.9 kcal/mol

GCGACACATCGC ((((....))))
Tm [1]: 50.3 °C | folding enthalpy [2]: -24.2 kcal/mol

GCGACACCTCGC ((((....))))
Tm [1]: 51.3 °C | folding enthalpy [2]: -29.5 kcal/mol

GCGACAGGAAACTGCCAC (.(.(((....))).).)
Tm [1]: 20.6 °C | folding enthalpy [2]: -9.04 kcal/mol

GCGACATCGAAAGATCGC (((..(((....))))))
Tm [1]: 45.9 °C | folding enthalpy [2]: -26.7 kcal/mol

GCGACATTCGC ((((...))))
Tm [1]: 52.3 °C | folding enthalpy [2]: -14 kcal/mol

GCGACCCATCGC ((((....))))
Tm [1]: 52.2 °C | folding enthalpy [2]: -19.5 kcal/mol

GCGACCGAAAGGTACGC ((((((....))).)))
Tm [1]: 58.1 °C | folding enthalpy [2]: -23.8 kcal/mol

GCGACCGAAAGGTCCCGC ((((((....)))..)))
Tm [1]: 42.1 °C | folding enthalpy [2]: -13.3 kcal/mol

GCGACCGAAAGGTGTCGC ((((((....)))..)))
Tm [1]: 59 °C | folding enthalpy [2]: -35.5 kcal/mol

GCGACCGAAAGGTTACGC ((((((....)))..)))
Tm [1]: 50 °C | folding enthalpy [2]: -26.6 kcal/mol

GCGACCGCTCGC ((((....))))
Tm [1]: 48.1 °C | folding enthalpy [2]: -17.3 kcal/mol

GCGACCGGAAACGGCCGC (((.(((....))).)))
Tm [1]: 65.1 °C | folding enthalpy [2]: -25.9 kcal/mol

GCGACCGGAAACGGTCAC (.(((((....))))).)
Tm [1]: 51.4 °C | folding enthalpy [2]: -12.3 kcal/mol

GCGACGATCGC ((((...))))
Tm [1]: 42.4 °C | folding enthalpy [2]: -13.6 kcal/mol

GCGACGCGAAAGCACCGC (((..((....))..)))
Tm [1]: 55.8 °C | folding enthalpy [2]: -19.7 kcal/mol

GCGACGCGAAAGCATAGC ((.(.((....)).).))
Tm [1]: 62.7 °C | folding enthalpy [2]: -18.8 kcal/mol

GCGACGCGAAAGCGATGC ((..(((....)))..))
Tm [1]: 61.8 °C | folding enthalpy [2]: -24.1 kcal/mol

GCGACGCGAAAGCTTTGC ((.(.((....)).).))
Tm [1]: 44.7 °C | folding enthalpy [2]: -18.6 kcal/mol

GCGACGCTTCGC ((((....))))
Tm [1]: 55.7 °C | folding enthalpy [2]: -14.7 kcal/mol

GCGACGGGAAACCATCGC ((((.((....)).))))
Tm [1]: 51.4 °C | folding enthalpy [2]: -45.5 kcal/mol

GCGACTGGAAACAGCCAC (.(.(((....))).).)
Tm [1]: 27.7 °C | folding enthalpy [2]: -12.2 kcal/mol
